Test results taken from article PMC5563258 (Journal of medicinal chemistry, 2017).

Tests used:
D3R [1] = target: T1, D3R (Homo sapiens, UniProt P35462); assay: Go BRET activation assay; type: cell-based; conditions: for Functional efficacy class: Go BRET activation assay, Figure 1
D3R [2] = target: T1, D3R; assay: β-arrestin recruitment assay; type: cell-based; conditions: Figure 2
Summary of the method: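 HEK293T cells were transiently transfected (polyethylenimine) with D3R–Rluc8 (C-terminal), mVenus–β-arrestin 2 (N-terminal) and GRK2, and assayed ~48 h later. Cells in PBS + 5 mM glucose got coelenterazine H (5 µM) for 8 min, then test compound (final 10 pM–100 µM). BRET1 (510–540/485 nm) was read at 30 min, normalized to vehicle (0%) and dopamine (100%), and fitted sigmoidally.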

D3R [3] = target: T1, D3R; conditions: BRET assay; cited from earlier work
[4] = dogs; cited from earlier work

T1 sequence (P35462 whole entry): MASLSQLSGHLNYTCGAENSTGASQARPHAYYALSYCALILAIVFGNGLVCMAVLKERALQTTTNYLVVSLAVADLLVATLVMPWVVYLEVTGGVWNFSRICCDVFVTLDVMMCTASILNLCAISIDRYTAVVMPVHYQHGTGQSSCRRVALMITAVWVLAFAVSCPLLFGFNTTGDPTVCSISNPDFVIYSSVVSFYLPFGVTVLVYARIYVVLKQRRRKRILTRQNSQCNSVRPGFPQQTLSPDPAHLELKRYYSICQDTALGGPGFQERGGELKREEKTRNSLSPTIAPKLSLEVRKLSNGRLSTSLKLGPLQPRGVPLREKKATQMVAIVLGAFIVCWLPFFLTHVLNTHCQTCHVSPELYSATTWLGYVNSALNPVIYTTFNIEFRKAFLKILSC

SMILES	Functional efficacy class (D3R [1])	Functional efficacy class (D3R [2])	further results
CC[C@H](O)CN1CCN(c2cccc(Cl)c2Cl)CC1 [(S)-6, (S)-1-(4-(2,3-Dichlorophenyl)piperazin-1-yl)butan-2-ol]	partial agonists	partial agonists	
O=C(NCC[C@H](O)CN1CCN(c2cccc(Cl)c2Cl)CC1)c1cnc2ccccc2c1 [(S)-4, (S)-N-(4-(4-(2,3-Dichlorophenyl)piperazin-1-yl)-3-hydroxybutyl)quinoline-3-carboxamide]	partial agonists	partial agonists	
O=C(NCC[C@H](O)CN1CCN(c2cccc(Cl)c2Cl)CC1)c1cc2ccccc2[nH]1 [(S)-9]	partial agonists	partial agonists	
O=C(NCC[C@@H](O)CN1CCN(c2cccc(Cl)c2Cl)CC1)c1cc2ccccc2[nH]1 [(R)-9]		antagonists	
O=C(NCCCCN1CCN(c2cccc(Cl)c2Cl)CC1)c1cc2ccccc2[nH]1 [Compound 10]			Emax (D3R [1]; HEK-293T, read-out: Emax (% of dopamine efficacy)): 16%
Clc1cccc(N2CCNCC2)c1Cl [2,3-diCl-phenylpiperazine, 1-(2,3-dichlorophenyl)piperazine]			Emax (% of dopamine efficacy) (D3R [3]): 57.3%
Cc1ncoc1-c1nnc(SCCCN2CC3CC3(c3ccc(C(F)(F)F)cc3F)C2)n1C (centres unmarked) [GSK598,809, 1-(2-fluoro-4-trifluoromethyl-phenyl)-3-{3-[4-methyl-5-(4-methyl-oxazol-5-yl)-4H-[1,2,4]triazol-3-ylsulfanyl]-propyl}-3-aza-bicyclo[3.1.0]hexane]			Effect on cocaine-mediated increases in blood pressure and heart rate [4]: potentiate cocaine-mediated increases in blood pressure and heart rate
O=C(NCC[C@@H](O)CN1CCN(c2cccc(Cl)c2Cl)CC1)c1cnc2ccccc2c1 [(R)-4, (R)-N-(4-(4-(2,3-Dichlorophenyl)piperazin-1-yl)-3-hydroxybutyl)quinoline-3-carboxamide]		antagonists	
